Measurements from ChEMBL document CHEMBL2321857, “Synthesis, topoisomerase-targeting activity and growth inhibition of lycobetaine analogs” (Bioorg Med Chem, 2013).
The source made the active and inactive calls. The rule behind the calls is not given here.

Key:
[1] = biological target: T1, DNA topoisomerase 1 (Homo sapiens) (UniProt P11387); assay: Inhibition of human recombinant topoisomerase 1-mediated relaxation of supercoiled pUC18 plasmid DNA in human MCF7 cells nuclear extracts at 100 uM after 30 mins by ethidium bromide staining based gel electrophoresis analysis; format: cell-free
T1 sequence (whole entry): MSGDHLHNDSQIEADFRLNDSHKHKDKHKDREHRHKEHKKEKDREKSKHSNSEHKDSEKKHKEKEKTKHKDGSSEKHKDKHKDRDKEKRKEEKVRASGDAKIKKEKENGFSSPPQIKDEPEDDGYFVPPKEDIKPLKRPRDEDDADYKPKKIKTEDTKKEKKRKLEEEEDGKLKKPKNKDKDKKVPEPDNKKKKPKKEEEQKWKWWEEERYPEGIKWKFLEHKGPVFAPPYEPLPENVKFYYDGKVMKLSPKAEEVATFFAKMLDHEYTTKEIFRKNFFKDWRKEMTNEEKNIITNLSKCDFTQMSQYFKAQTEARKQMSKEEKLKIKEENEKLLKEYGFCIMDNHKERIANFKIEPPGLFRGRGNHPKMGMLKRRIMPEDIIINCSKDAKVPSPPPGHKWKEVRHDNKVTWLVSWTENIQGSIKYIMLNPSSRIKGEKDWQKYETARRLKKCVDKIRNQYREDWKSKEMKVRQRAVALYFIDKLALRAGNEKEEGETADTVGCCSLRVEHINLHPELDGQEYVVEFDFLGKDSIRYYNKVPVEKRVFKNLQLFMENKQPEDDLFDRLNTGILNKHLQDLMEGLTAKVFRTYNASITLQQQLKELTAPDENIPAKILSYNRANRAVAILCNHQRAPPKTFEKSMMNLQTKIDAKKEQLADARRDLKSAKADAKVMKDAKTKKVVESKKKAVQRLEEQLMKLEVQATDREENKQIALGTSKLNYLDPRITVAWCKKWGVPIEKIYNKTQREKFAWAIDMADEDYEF
How it was run: (§1)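 Topo I activity came from MCF-7 nuclear extract (0.3 µL) acting on 250 ng supercoiled pUC18. Buffer: 10 mM Tris/HCl pH 7.9, 50 mM KCl, 10 mM MgCl2, 0.5 mM DTT, 0.5 mM EDTA, 0.03 mg/mL BSA, no ATP. Incubation 30 min at 37 °C. Stopped with SDS, then proteinase K digest. Run on 1% agarose TAE gel and stained with ethidium bromide afterward. Scored as lowest inhibiting concentration from 10, 30, 50 or 100 µM.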

[2] = Growth inhibition of human GXF251L cells after 72 hrs by SRB assay; format: functional; settings: GXF 251L
How it was run: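 GXF251L gastric xenograft-derived cells in RPMI-1640 with 10% FCS were seeded at 6000 cells/well and grown 24 h. They were then exposed 72 h in serum-containing medium with 1% DMSO final. Cells were fixed with TCA for 1 h at 4 °C and stained with 0.4% SRB. Dye was dissolved in 10 mM Tris pH 10.5 and read at 570 nm. IC50 vs DMSO control; three independent experiments.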

[3] = biological target: T1, DNA topoisomerase 1 (Homo sapiens); assay: Inhibition of human recombinant topoisomerase 1-mediated relaxation of supercoiled pUC18 plasmid DNA in human MCF7 cells nuclear extracts at 10 uM after 30 mins by ethidium bromide staining based gel electrophoresis analysis; format: cell-free; how it was run: as §1
[4] = biological target: DNA topoisomerase 2-beta (Homo sapiens) (UniProt Q02880); assay: Inhibition of human recombinant topoisomerase 2beta-mediated decatenation of kDNA at 30 uM after 60 mins by ethidium bromide staining based gel electrophoresis analysis
Chain of DNA topoisomerase 2-beta (Homo sapiens) (Q02880 whole entry): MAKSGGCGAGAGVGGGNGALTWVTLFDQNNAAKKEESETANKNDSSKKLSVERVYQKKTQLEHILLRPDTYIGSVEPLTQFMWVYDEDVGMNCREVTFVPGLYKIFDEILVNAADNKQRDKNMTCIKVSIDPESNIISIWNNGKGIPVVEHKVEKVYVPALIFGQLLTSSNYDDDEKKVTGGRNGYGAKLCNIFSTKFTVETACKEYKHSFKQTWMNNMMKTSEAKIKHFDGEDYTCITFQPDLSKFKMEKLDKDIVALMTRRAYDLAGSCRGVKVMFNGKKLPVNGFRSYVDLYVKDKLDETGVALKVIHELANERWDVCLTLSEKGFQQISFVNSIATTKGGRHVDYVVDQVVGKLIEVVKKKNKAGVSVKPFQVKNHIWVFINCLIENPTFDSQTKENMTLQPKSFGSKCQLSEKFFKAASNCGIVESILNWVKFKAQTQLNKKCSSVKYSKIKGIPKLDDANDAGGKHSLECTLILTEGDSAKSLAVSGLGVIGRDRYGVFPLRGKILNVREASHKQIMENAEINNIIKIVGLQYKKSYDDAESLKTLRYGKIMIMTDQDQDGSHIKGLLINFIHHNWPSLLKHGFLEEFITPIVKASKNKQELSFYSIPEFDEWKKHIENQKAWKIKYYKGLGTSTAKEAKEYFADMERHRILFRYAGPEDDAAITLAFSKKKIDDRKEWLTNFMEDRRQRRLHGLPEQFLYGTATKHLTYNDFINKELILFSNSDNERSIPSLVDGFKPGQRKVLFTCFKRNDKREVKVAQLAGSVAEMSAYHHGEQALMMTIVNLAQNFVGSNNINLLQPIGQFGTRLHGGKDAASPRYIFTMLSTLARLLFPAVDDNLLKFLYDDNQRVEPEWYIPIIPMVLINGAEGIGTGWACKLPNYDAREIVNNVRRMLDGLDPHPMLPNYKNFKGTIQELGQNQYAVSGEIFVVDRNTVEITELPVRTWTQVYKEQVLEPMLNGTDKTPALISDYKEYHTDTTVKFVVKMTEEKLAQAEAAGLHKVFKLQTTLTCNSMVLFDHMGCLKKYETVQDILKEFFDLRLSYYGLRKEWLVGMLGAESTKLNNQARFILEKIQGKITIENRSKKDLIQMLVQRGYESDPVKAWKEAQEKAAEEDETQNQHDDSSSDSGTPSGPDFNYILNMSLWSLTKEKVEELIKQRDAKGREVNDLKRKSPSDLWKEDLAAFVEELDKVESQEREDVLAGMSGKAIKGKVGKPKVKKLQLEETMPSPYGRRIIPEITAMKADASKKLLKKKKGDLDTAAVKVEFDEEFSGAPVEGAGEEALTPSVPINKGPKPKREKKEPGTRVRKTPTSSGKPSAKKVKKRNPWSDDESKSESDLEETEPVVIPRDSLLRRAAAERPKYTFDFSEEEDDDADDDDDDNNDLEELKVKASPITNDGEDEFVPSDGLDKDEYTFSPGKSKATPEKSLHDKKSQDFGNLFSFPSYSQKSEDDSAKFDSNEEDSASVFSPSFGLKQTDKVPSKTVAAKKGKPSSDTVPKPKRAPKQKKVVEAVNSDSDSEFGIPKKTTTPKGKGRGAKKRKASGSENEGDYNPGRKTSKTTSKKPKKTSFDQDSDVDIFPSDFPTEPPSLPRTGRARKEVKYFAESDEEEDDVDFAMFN
How it was run: (§2)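 Recombinant human topo IIα or IIβ (40 ng) was incubated with 200 ng Crithidia kDNA. Buffer: 50 mM Tris/HCl pH 7.9, 120 mM KCl, 10 mM MgCl2, 1 mM ATP, 0.5 mM DTT, 0.5 mM EDTA, 0.03 mg/mL BSA. Incubation 60 min at 37 °C. Stopped with proteinase K/SDS, digested 30 min, run on 1% agarose and stained with ethidium bromide. Decatenated minicircle signal as T/C% vs DMSO; three experiments.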

[5] = biological target: DNA topoisomerase 2-alpha (Homo sapiens) (UniProt P11388); assay: Inhibition of human recombinant topoisomerase 2alpha-mediated decatenation of kDNA at 50 uM after 60 mins by ethidium bromide staining based gel electrophoresis analysis; how it was run: as §2
Chain of DNA topoisomerase 2-alpha (Homo sapiens) (P11388 whole entry): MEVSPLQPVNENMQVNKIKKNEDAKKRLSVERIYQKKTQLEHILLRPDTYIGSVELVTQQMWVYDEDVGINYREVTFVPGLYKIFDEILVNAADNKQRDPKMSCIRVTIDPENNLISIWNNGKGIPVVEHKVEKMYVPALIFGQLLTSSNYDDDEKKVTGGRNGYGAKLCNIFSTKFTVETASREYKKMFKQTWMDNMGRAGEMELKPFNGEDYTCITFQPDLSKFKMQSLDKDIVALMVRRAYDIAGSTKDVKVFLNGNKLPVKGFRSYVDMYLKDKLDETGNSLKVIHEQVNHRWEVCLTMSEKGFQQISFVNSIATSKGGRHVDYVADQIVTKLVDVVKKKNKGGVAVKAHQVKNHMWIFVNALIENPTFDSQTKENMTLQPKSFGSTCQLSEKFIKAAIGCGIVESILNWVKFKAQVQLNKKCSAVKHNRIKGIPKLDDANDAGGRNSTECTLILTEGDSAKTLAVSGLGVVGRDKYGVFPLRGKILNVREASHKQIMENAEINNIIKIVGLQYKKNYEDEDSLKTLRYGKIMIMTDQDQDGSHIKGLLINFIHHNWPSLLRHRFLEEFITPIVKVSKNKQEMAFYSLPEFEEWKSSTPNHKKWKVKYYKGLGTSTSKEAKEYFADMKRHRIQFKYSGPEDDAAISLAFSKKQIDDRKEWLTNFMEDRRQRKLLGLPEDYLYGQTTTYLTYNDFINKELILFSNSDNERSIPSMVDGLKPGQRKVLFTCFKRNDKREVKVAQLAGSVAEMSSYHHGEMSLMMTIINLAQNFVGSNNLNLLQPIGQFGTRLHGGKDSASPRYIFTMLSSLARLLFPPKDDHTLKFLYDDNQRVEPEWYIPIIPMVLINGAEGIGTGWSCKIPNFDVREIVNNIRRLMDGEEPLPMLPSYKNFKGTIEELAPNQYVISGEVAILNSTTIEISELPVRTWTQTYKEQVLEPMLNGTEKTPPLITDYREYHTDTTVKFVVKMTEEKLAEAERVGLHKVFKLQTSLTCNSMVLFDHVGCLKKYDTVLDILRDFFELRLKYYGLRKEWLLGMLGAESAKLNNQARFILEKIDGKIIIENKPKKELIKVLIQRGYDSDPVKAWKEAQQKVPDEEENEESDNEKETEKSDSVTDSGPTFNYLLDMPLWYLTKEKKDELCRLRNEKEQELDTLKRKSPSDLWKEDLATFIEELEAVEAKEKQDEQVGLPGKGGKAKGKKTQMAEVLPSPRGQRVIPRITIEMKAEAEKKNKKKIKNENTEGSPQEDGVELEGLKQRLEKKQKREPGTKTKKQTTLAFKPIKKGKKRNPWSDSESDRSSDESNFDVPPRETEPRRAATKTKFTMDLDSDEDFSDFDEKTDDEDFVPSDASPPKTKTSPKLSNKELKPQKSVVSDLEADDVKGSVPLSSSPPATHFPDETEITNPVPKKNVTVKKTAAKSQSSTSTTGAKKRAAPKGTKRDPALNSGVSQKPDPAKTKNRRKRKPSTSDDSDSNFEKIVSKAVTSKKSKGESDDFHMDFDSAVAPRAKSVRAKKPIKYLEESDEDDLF

[6] = biological target: DNA topoisomerase 2-alpha (Homo sapiens) (UniProt P11388); assay: Inhibition of human recombinant topoisomerase 2alpha-mediated decatenation of kDNA at 100 uM after 60 mins by ethidium bromide staining based gel electrophoresis analysis; how it was run: as §2
[7] = biological target: DNA topoisomerase 2-beta (Homo sapiens) (UniProt Q02880); assay: Inhibition of human recombinant topoisomerase 2beta-mediated decatenation of kDNA up to 50 uM after 60 mins by ethidium bromide staining based gel electrophoresis analysis; how it was run: as §2
[8] = biological target: DNA topoisomerase 2-alpha (Homo sapiens) (UniProt P11388); assay: Inhibition of human recombinant topoisomerase 2alpha-mediated decatenation of kDNA up to 50 uM after 60 mins by ethidium bromide staining based gel electrophoresis analysis; how it was run: as §2
[9] = biological target: DNA topoisomerase 2-beta (Homo sapiens) (UniProt Q02880); assay: Inhibition of human recombinant topoisomerase 2beta-mediated decatenation of kDNA at 100 uM after 60 mins by ethidium bromide staining based gel electrophoresis analysis; how it was run: as §2
[10] = biological target: T1, DNA topoisomerase 1 (Homo sapiens); assay: Inhibition of human recombinant topoisomerase 1-mediated relaxation of supercoiled pUC18 plasmid DNA in human MCF7 cells nuclear extracts at 50 uM after 30 mins by ethidium bromide staining based gel electrophoresis analysis; format: cell-free; how it was run: as §1
[11] = biological target: T1, DNA topoisomerase 1 (Homo sapiens); assay: Stabilization of topoisomerase 1/DNA complex in human A431 cells; format: cell-based; settings: A-431
How it was run: (§3)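 A431 cells were grown 72 h, then treated 1 h serum-free (10–100 µM; 1% DMSO control). Cells were lysed in sarkosyl TE buffer, and lysate was spun on a CsCl step gradient at 100,000 × g for 24 h at 20 °C. Fractions were measured by A260 and slot-blotted. Topo I, IIα or IIβ was immunodetected by chemiluminescence and expressed as T/C% per DNA content. Three experiments.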

[12] = biological target: DNA topoisomerase 2-alpha (Homo sapiens) (UniProt P11388); assay: Inhibition of topoisomerase 2alpha in human A431 cells assessed as DNA peak fractions level after 1 hr by ICE assay; format: cell-based; settings: A-431; how it was run: as §3
[13] = biological target: DNA topoisomerase 2-beta (Homo sapiens) (UniProt Q02880); assay: Inhibition of topoisomerase 2beta in human A431 cells assessed as DNA peak fractions level after 1 hr by ICE assay; format: cell-based; settings: A-431; how it was run: as §3

inhibition [1]	inhibition [3]	SMILES	IC50 [2]	also measured
inactive	–	COc1ccc2ncc3cc(OC)c(OC)cc3c2c1	41.1 µM	–
–	Active	COc1ccc2c(c1)c1cc3c(cc1c[n+]2C)OCO3	0.9 µM	inhibition [4]: Active; inhibition [5]: Active
inactive	–	c1ccc2c(c1)ncc1cc3c(cc12)OCO3 [TRISPHAERIDINE]	12 µM	–
–	Active	C[n+]1cc2cc3c(cc2c2cc(O)ccc21)OCO3	1.6 µM	inhibition [4]: Active; inhibition [5]: Active
inactive	–	COc1ccc2c(cnc3ccc(O)cc32)c1	> 50 µM	–
inactive	–	COc1ccc2cnc3ccc(O)cc3c2c1	40.6 µM	–
inactive	–	COc1ccc2ncc3cc4c(cc3c2c1)OCO4	12.1 µM	–
inactive	–	Oc1ccc2ncc3cc4c(cc3c2c1)OCO4	17.3 µM	–

Continued, compound first:

SMILES	inhibition [1]	inhibition [3]	IC50 [2]	also measured
COc1ccc2c(c1)c1cc(OC)c(OC)cc1c[n+]2C	–	Active	7.8 µM	inhibition [6]: Active
C[n+]1cc2cc3c(cc2c2ccccc21)OCO3	–	Active	1.9 µM	inhibition [7]: inactive; inhibition [8]: inactive
COc1ccc2c(c1)c1ccccc1c[n+]2C	–	Active	4 µM	inhibition [9]: Active; inhibition [6]: Active
COc1cc2c[n+](C)c3ccc(O)cc3c2cc1OC	–	–	18.8 µM	inhibition [9]: inactive; inhibition [6]: inactive; inhibition [10]: Active
COc1ccc2c(c1)c[n+](C)c1ccc(O)cc21	–	Active	5.4 µM	inhibition [9]: inactive; inhibition [6]: inactive
COc1ccc2c[n+](C)c3ccc(O)cc3c2c1	inactive	–	8.4 µM	inhibition [7]: inactive; inhibition [8]: inactive
Oc1cc2c3c(c1)c1cc4c(cc1c[n+]3CC2)OCO4 [LYCOBETAINE]	–	Active	3.2 µM	Activity [11]: inactive; inhibition [12]: Dose-dependent effect; inhibition [4]: Active; inhibition [5]: Active; inhibition [13]: Dose-dependent effect
COc1cc2cnc3ccc(O)cc3c2cc1OC	inactive	–	26 µM	–
